Only some compounds are listed: those with a hit (about 4.3% of all), similar ones and a draw of the others.
m5-HT2A agonist: mouse Htr2a agonists via beta-arrestin recruitment, primary screen, cell-based, luminescence; 0.66% of 360,000 active; activation, % at 7.6 µM; AID 624169, 2012; CHO-K1 mHTR2A beta-arrestin complementation; percent of 30 µM serotonin response; 5-hydroxytryptamine receptor 2A (Mus musculus), P35363;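 active means activation above a run cutoff, the mean activation of all tested compounds plus 3 SD, cut at about 14% in these data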
MC4R ag barr: MC4R agonists recruiting beta-arrestin, primary screen, cell-based, luminescence, agonist arm of biased-ligand search; Melanocortin receptor 4 (Homo sapiens), P32245; U2OS MC4R beta-arrestin complementation; percent of melanotan II response, DMSO zero; activation, % at 8.9 µM; 0.98% of 360,000 active; AID 540308, 2011;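 active means activation above a per-plate cutoff, the mean activation of sample wells on that plate plus 3 SD, cut at about 8% in these data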
MC4R antag cAMP: MC4R antagonists of cAMP signaling, primary screen, cell-based, TR-FRET, antagonist arm of biased-ligand search. Melanocortin receptor 4 (Homo sapiens), P32245. MC4R-expressing cells, MTII-stimulated cAMP, LANCE TR-FRET. inhibition, % at 6.5 µM. 0.48% of 360,000 active. AID 540295, 2011;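 active means inhibition above its plate's cutoff, the mean of tested wells on that plate plus 3 SD, cut at about 29% in these data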
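Material: U2OS-MC4R stable cell line | Reagent: Melanotan II challenge after compound preincubation | Doses: One concentration, 6.5 µM nominal | Incubation: 30-min compound preincubation, 1-h Melanotan II challenge, 1-h detection, room temperature | Signal: TR-FRET cAMP assay | Replicates: One well per compound, no replicates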
TAAR1 antagonist: human TAAR1 antagonists, primary screen, Fluo-8 calcium fluorescence, CHO RD-HGA16 cells | Trace amine-associated receptor 1 (Homo sapiens), Q96RJ0 | antagonist | inhibition, % at 3 µM | 1.5% of 360,000 active;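 active means inhibition above a per-plate cutoff, the mean inhibition of test compounds on that plate plus 3 SD, cut at about 49% in these data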
Target sequence (Q96RJ0 whole entry, looked up): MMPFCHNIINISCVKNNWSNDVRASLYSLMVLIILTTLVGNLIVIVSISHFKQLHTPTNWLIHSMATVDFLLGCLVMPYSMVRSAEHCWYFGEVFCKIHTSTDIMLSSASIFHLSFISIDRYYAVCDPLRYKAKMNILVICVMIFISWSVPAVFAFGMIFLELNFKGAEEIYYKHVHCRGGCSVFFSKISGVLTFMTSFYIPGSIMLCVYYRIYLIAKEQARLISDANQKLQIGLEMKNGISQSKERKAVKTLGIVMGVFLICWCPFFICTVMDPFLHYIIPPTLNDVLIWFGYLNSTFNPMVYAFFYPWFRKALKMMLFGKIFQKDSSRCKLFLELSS
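Test system – hTAAR1-expressing CHO RD-HGA16 cells, Gα16-coupled · Also added – β-PEA at EC80 concentration, post-compound challenge · Compound – 3 µM, single point · Incubation – dye loading 75 min at 37 °C, then 30 min room temperature · Measured by – Fluo-8 intracellular calcium dye fluorescence, real-time kinetic reads · Benchmarks – vehicle and agonist controls · Replicates – singlicate, one well per test compound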
TAAR1 ag: human TAAR1 agonists, primary screen, Fluo-8 calcium fluorescence, CHO RD-HGA16 cells | Trace amine-associated receptor 1 (Homo sapiens), Q96RJ0 | vehicle wells 0%, saturating PEA agonist 100% | activation, % at 3 µM | 0.99% of 360,000 active;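 active means activation above the mean activation of all test compounds in the run plus 3 SD, cut at about 38% in these data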
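test system = CHO RD-HGA16 cells carrying human TAAR1 plus Gα16 | schedule = 17-24 h seeding, 75 min 37 °C dye, 30 min RT | compound dosing = 3 µM single concentration | control set = DMSO and PEA EC100 | replicates = n 1 | signal = Fluo-8 fluorescence, 5 s baseline then 140 s kinetic read | measure = percent activation vs PEA EC100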
Beta2AR agonist: beta2AR agonists driving receptor internalization, primary screen, cell-based, FAP fluorogen, flow cytometry; response, % (test concentration not listed); 0.43% of 340,000 active; Am2.2-beta2AR cells; Beta-2 adrenergic receptor (Homo sapiens), P07550;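 active means response above a set limit, near 3 SD of response in nonfluorescent compounds, cut at about 42% in these data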
MOR ag counter: OPRM1 agonists via beta-arrestin recruitment, confirmation, counter-screen for mouse HTR2A agonist project, cell-based, luminescence, single concentration. shares compounds with m5-HT2A agonist. U2OS OPRM1 beta-arrestin PathHunter; DMSO 0%, DAMGO 9.3 µM 100%. activation, % at 9.3 µM. 5.3% of 2,300 active. AID 624380, 2012;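 active means mean activation above the mean of DMSO-only wells plus 3 SD, cut at about 0.5% in these data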
Target sequence (P35372 whole entry, looked up): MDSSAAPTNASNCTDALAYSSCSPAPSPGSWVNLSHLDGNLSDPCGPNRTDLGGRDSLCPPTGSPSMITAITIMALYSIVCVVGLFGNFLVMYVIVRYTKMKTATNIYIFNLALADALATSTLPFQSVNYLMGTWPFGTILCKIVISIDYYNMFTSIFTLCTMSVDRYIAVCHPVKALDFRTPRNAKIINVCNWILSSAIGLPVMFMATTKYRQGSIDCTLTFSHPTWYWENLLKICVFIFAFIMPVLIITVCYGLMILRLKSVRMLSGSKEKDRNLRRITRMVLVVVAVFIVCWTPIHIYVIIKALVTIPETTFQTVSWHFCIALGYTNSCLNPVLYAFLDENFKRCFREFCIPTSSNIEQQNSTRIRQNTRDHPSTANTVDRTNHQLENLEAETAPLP
m5-HT2A ag conf: mouse HTR2A agonists, beta-arrestin recruitment, confirmation, cell-based, luminescence, CHO-K1 PathHunter, triplicate. shares compounds with m5-HT2A agonist. DMSO 0%, 30 µM serotonin 100%. activation, % at 7.6 µM. 19% of 2,300 active;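 active means mean activation across triplicates above the hit threshold derived in the original primary screen, cut at about 15% in these data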
nonsel antag count: nonselective antagonists in TAAR1 counter-screen cells, counter-screen for hTAAR1 antagonist project, cell-based, fluorescence, calcium; counterscreen cell line, antagonist mode; AID 651780, 2012; 77% of 2,400 active; shares compounds with TAAR1 antagonist; inhibition, % at 3 µM; in the data active means inhibition above about 22%;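 further: CHO-Ga16 host cells stimulated with ATP at an EC80 level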
TAAR1 antag conf: human TAAR1 antagonists, retest of hits, confirmation, cell-based, fluorescence; shares compounds with TAAR1 antagonist; TAAR1-expressing cells, fluorescence antagonist read-out; inhibition, % at 3 µM; 40% of 2,400 active; in the data active means inhibition above about 49%;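 further: CHO-Ga16 host cells challenged with agonist PEA near its EC80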
Ga16 ag counter-1: calcium activation in Ga16-expressing cells, counter-screen for TAAR1 antagonist project, cell-based, fluorescence. shares compounds with TAAR1 antagonist. agonist counterscreen. activation, % at 3 µM. 18% of 2,400 active; in the data active means activation above about 12%
TAAR1 ag count: TAAR1 activation by candidate antagonists – cell-based, fluorescence, counter-screen for TAAR1 antagonist project; activation, % at 3 µM; hTAAR1 cell line, agonist mode; 2% of 2,400 active; shares compounds with TAAR1 antagonist; in the data active means activation above about 37%;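 further: CHO cells stably expressing TAAR1 with calcium dye readout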
TAAR1 ag conf: human TAAR1 agonists, retest of hits, confirmation, Fluo-8 calcium fluorescence, CHO RD-HGA16 cells; activation, % at 3 µM; shares compounds with TAAR1 ag; scaled: DMSO 0%, maximal phenethylamine 100%; 82% of 2,400 active;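 active means activation above a cutoff set at the run's mean compound activation plus 3 SD, cut at about 39% in these data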
Ga16 ag counter-2: nonselective calcium mobilization agonists, CHO-Ga16 cells, counter-screen for hTAAR1 agonist project, cell-based, fluorescence, CHO-Ga16 parental line. Fluo-8 calcium fluorescence; normalized to maximal ATP response, DMSO zero. shares compounds with TAAR1 ag. 50% of 2,400 active. activation, % at 3 µM;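 active means activation above the run cutoff, the mean activation over all tested wells plus 3 SD, cut at about 12% in these data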
TAAR1 desens: TAAR1 desensitization by agonist hits, confirmation, counter-screen for TAAR1 agonist project, cell-based, fluorescence, tachyphylaxis; shares compounds with TAAR1 ag; CHO RD-HGA16 hTAAR1, Fluo-8 calcium, beta-PEA response inhibition; inhibition, % at 3 µM; 46% of 2,400 active; AID 651951, 2012;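 active means inhibition above the run cutoff, the mean inhibition of all test compounds plus 3 SD, cut at about 49% in these data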;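 further: beta-PEA stimulus applied at its EC80; loss of beta-PEA calcium signal after compound pretreatment read as receptor desensitization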
Ga16 antag count: inhibition of ATP-evoked calcium response in CHO-Ga16 cells, counter-screen for TAAR1 agonist project, cell-based, fluorescence; AID 651952, 2012; inhibition, % at 3 µM; shares compounds with TAAR1 ag; CHO-Ga16 ATP-induced calcium, Fluo-8 fluorescence; 39% of 2,400 active;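 active means inhibition above the plate's mean compound inhibition plus 3 SD, computed per plate, cut at about 22% in these data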
A number is an active result; n = inactive; x = no result shown.

SMILES	m5-HT2A agonist	MC4R ag barr	MC4R antag cAMP	TAAR1 antagonist	TAAR1 ag	Beta2AR agonist	MOR ag counter	m5-HT2A ag conf	nonsel antag count	TAAR1 antag conf	Ga16 ag counter-1	TAAR1 ag count	others
O=C(O)C1C2C=CC(C2)C1C(=O)NCCc1cccc(Cl)c1 (configuration not stated)	31.6	n	n	x	x	n	n	n	x	x	x	x	Ga16 ag counter-2=n;Ga16 antag count=n
C=CCn1c(SCC(=O)Nc2nnc(CC)s2)nnc1-c1ccncc1	n	n	n	n	n	n	x	x	x	x	x	x
CCOC(=O)N(C)C[C@H]1OCc2cnnn2CCCC(=O)N([C@H](C)CO)C[C@@H]1C	x	x	x	n	n	x	x	x	x	x	x	x
Nc1c2ccccc2nc2ccccc12	n	n	n	n	n	n	x	x	x	x	x	x
CCOC(=O)C1CCCN(C2=C(NS(=O)(=O)c3ccc(Br)cc3)C(=O)c3ccccc3C2=O)C1 (configuration not stated)	n	n	n	62	n	n	x	x	26	n	n	n
Cc1ccc2c3c(cccc13)-c1ccccc1C2=O	n	n	n	n	n	n	x	x	x	x	x	x
O[C@@H](c1cc(C(F)(F)F)nc2c(C(F)(F)F)cccc12)[C@H]1CCCCN1	25.7	n	n	n	45.2	n	0.9	n	x	x	x	x	TAAR1 ag conf=51.4;Ga16 ag counter-2=24.4;TAAR1 desens=n;Ga16 antag count=37.0
CC(=O)c1cccc(OCC(O)CNCC2COc3ccccc3O2)c1 (configuration not stated)	26.0	n	n	n	46.1	n	n	59.0	x	x	x	x	TAAR1 ag conf=69.9;Ga16 ag counter-2=n;TAAR1 desens=n;Ga16 antag count=n
COc1ccccc1NC(=O)Nc1nc(CC(=O)N2CCN(c3ccccc3F)CC2)cs1	14.7	n	n	64.7	n	n	n	n	29.3	n	n	n
CSc1cccc(NC(=O)C2CCCN(S(=O)(=O)c3ccc(F)cc3)C2)c1 (configuration not stated)	n	n	n	56.0	n	n	x	x	22.6	n	n	n
CC(C)(C)c1ccc(C(=O)N2CCC(=O)N([C@H](COCc3ccccc3)Cc3ccccc3)CC2)cc1	n	x	x	71	n	x	x	x	27	50	n	n
Cc1c(C(=O)N2CCN(Cc3ccc4c(c3)OCO4)CC2)sc2ncnc(N3CCN(c4ccccc4F)CC3)c12	25.3	n	n	77.3	n	n	n	36.1	34.2	50.4	n	n
COc1cccc(C2C(C#N)=C(N)N(N(C)C)C3=C2C(=O)CC(C)(C)C3)c1OC (configuration not stated)	n	n	n	n	n	n	x	x	x	x	x	x
COc1cccc(C(=O)Nc2ccc(C(=O)O)cc2)c1	n	n	n	n	n	n	x	x	x	x	x	x
CCOC(=O)c1cc(NC(=O)Cc2ccc(S(=O)(=O)N3CCOCC3)s2)cc(C(=O)OCC)c1	n	n	n	75.7	n	n	x	x	28.9	n	n	n
COc1ccccc1NC(=O)Nc1nc(CC(=O)NCc2c(F)cccc2F)cs1	n	n	n	58	n	n	x	x	29	n	n	n
Cc1ccc2c(c1)-n1c(nc3ccccc3c1=O)C(CC(C)C)NC2=O (configuration not stated)	x	x	x	n	n	x	x	x	x	x	x	x
O=C(O)C1CCCCC1C(=O)NCCc1cccc(Cl)c1 (configuration not stated)	34.6	n	n	68.4	89.8	n	n	n	x	x	x	x	TAAR1 ag conf=87.9;Ga16 ag counter-2=n;TAAR1 desens=69.5;Ga16 antag count=n
CNc1nc(NCc2cccc(OC)c2)c2sccc2n1	n	n	n	n	n	x	x	x	x	x	x	x
Cc1csc2nc(CSc3nc4ccccc4o3)c(Br)n12	n	n	n	61	n	n	x	x	n	n	n	n
COc1ccc(C(=O)CC(=O)C(=O)NCCc2cccc(C)c2)cc1	16.7	n	n	80.0	84.2	n	n	n	x	x	x	x	TAAR1 ag conf=93.9;Ga16 ag counter-2=n;TAAR1 desens=83.8;Ga16 antag count=n
O=C(Cc1n[nH]c(=O)[nH]c1=O)N/N=C/c1cccc(Cl)c1	n	n	n	n	n	n	x	x	x	x	x	x
O=C(N[C@H](C(=O)N1CCC[C@H]1C(=O)NCCc1ccccc1Cl)c1ccccc1)c1cccs1	x	x	x	x	x	x	x	x	x	x	x	x	Ga16 ag counter-2=n;Ga16 antag count=n
